ChEMBL document CHEMBL1153124, “5-Lipoxygenase-activating protein inhibitors. Part 2: 3-{5-((S)-1-Acetyl-2,3-dihydro-1H-indol-2-ylmethoxy)-3-tert-butylsulfanyl-1-[4-(5-methoxy-pyrimidin-2-yl)-benzyl]-1H-indol-2-yl}-2,2-dimethyl-propionic acid (AM679)--a potent FLAP inhibitor” (Bioorg Med Chem Lett, 2010)
In brackets after ≈: the same amount, converted by molar mass.

Columns and labels:
[1] = Cmax in rat at 10 mg/kg, po; format: ADME, organism-based; design: dose 10 mg/kg, route oral; details: in vivo
In short: (§1)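 Rat, oral dosing at 10 mg/kg given as the sodium carboxylate salt. Read-outs: F, clearance, Cmax, AUC and half-life.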

Cytochrome P450 2D6 = Cytochrome P450 2D6 (Homo sapiens, UniProt P10635); assay: Inhibition of CYP2D6; format: ADME
Cytochrome P450 3A4 = Cytochrome P450 3A4 (Homo sapiens, UniProt P08684); assay: Induction of CYP3A4 activity; format: ADME
In short: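 CYP3A4 induction assay measuring a compound's ability to raise CYP enzyme activity.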

[2] = Half life in rat at 10 mg/kg, po; format: ADME, organism-based; design: dose 10 mg/kg, route oral; details: in vivo; in short: as §1
Rattus norvegicus [3] = assay: Reduction of LTB4 production in lung lavage fluid of calcium ionophore A23187 treated rat bronchoalveolar lavage model at 10 mg/kg, po administered 4 hrs prior to calcium ionophore A23187 challenge; format: functional; design: scale not given: the % may be the effect or the level left
In short: (§2)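 Rat bronchoalveolar lavage model. Oral dose of 10 mg/kg as the sodium carboxylate salt, given 4 h before ionophore challenge. LTB4 and CysLT measured in lung lavage fluid; average plasma levels taken 3 h post dose.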

Rattus norvegicus [4] = assay: Reduction of CysLT production in lung lavage fluid of calcium ionophore A23187 treated rat bronchoalveolar lavage model at 10 mg/kg, po administered 4 hrs prior to calcium ionophore A23187 challenge; format: functional; design: scale not given: the % may be the effect or the level left; in short: as §2
[5] = Plasma concentration in calcium ionophore A23187 treated rat bronchoalveolar lavage model at 3 mg/kg, po administered 16 hrs prior to calcium ionophore A23187 challenge; format: ADME, organism-based; design: dose 3 mg/kg, route oral
In short: (§3)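 Rat BAL model. 3 mg/kg given orally 16 h before ionophore challenge. LTB4 and CysLT inhibition measured in lavage fluid; average plasma levels measured at that time point.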

[6] = Plasma concentration in calcium ionophore A23187 treated rat bronchoalveolar lavage model at 10 mg/kg, po administered 4 hrs prior to calcium ionophore A23187 challenge measured 3 hrs after post dose; format: ADME, organism-based; design: dose 10 mg/kg, route oral; in short: as §2
Blood [7] = assay: Reduction of LTB4 production in rat blood after 3 hrs; format: functional, tissue-based
Blood [8] = assay: Reduction of LTB4 production in rat blood after 4 hrs; format: functional, tissue-based
In short: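 Rat blood incubated with compound for 4 h, then ionophore challenge; inhibition of LTB4 production measured; IC50.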

Rattus norvegicus [9] = assay: Reduction of LTB4 production in lung lavage fluid of po dosed calcium ionophore A23187 treated rat bronchoalveolar lavage model administered 4 hrs prior to calcium ionophore A23187 challenge; format: functional
In short: (§4)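 Rat BAL model. Oral dose-response study with dosing 4 h before ionophore challenge; ED50 for LTB4 and CysLT in lavage fluid.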

Rattus norvegicus [10] = assay: Reduction of CysLT production in lung lavage fluid of po dosed calcium ionophore A23187 treated rat bronchoalveolar lavage model administered 4 hrs prior to calcium ionophore A23187 challenge; format: functional; in short: as §4
Rattus norvegicus [11] = assay: Reduction of LTB4 production in lung lavage fluid of calcium ionophore A23187 treated rat bronchoalveolar lavage model at 3 mg/kg, po administered 16 hrs prior to calcium ionophore A23187 challenge; format: functional; design: scale not given: the % may be the effect or the level left; in short: as §3
Rattus norvegicus [12] = assay: Reduction of CysLT production in lung lavage fluid of calcium ionophore A23187 treated rat bronchoalveolar lavage model at 3 mg/kg, po administered 16 hrs prior to calcium ionophore A23187 challenge; format: functional; design: scale not given: the % may be the effect or the level left; in short: as §3
Blood [13] = assay: Inhibition of LTB4 production in calcium ionophore treated A23187 human whole blood after 5 hrs; format: functional, tissue-based
In short: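 Human whole blood incubated with compound for an extended 5 h before ionophore challenge; LTB4 production measured. IC50 from n = 6, each n the average of two donors.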

[14] = Solubility in water; format: physicochemical
[15] = Solubility in 0.9% saline; format: physicochemical
[16] = target: T1, Arachidonate 5-lipoxygenase-activating protein (Homo sapiens, UniProt P20292); assay: Binding affinity to FLAP in human PMN derived membrane; format: cell membranes
T1 sequence (P20292 whole entry): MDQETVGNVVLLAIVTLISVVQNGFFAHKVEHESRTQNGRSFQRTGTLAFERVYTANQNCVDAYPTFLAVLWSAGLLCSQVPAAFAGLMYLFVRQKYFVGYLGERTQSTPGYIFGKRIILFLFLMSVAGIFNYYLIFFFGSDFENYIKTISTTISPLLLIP
In short: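 FLAP binding measured in membranes derived from human polymorphonuclear leukocytes (PMN). IC50 values are the average of n ≥ 3.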

[17] = Inhibition of LTB4 production in calcium ionophore A23187 treated human leukocytes; format: functional, cell-based; details: Leukocyte
In short: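 Human leukocytes challenged with calcium ionophore; LTB4 produced by the cells was measured. IC50 is the average of n ≥ 3.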

Blood [18] = assay: Inhibition of LTB4 production in calcium ionophore treated A23187 human whole blood after 15 mins; format: functional, tissue-based; details: 0.25 h
Cytochrome P450 2C9 = Cytochrome P450 2C9 (Homo sapiens, UniProt P11712); assay: Inhibition of CYP2C9; format: ADME
[19] = Clearance in rat at 10 mg/kg, po; format: ADME, organism-based; design: dose 10 mg/kg, route oral; details: in vivo; in short: as §1
[20] = Bioavailability in rat at 10 mg/kg; format: ADME, organism-based; details: in vivo; in short: as §1

Chain of Cytochrome P450 2C9 (P11712 whole entry): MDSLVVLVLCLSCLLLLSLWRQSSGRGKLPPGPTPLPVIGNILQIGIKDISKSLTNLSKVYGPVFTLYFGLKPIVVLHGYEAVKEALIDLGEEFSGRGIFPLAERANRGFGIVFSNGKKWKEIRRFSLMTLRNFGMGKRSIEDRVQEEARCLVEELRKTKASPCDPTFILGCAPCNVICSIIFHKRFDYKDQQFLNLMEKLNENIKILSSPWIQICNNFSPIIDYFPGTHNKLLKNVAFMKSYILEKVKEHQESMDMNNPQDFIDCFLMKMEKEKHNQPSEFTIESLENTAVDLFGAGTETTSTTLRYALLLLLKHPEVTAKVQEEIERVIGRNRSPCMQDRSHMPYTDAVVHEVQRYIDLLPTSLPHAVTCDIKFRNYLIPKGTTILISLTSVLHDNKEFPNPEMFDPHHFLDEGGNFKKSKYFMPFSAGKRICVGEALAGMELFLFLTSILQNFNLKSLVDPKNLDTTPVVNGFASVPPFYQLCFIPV
Chain of Cytochrome P450 2D6 (P10635 whole entry): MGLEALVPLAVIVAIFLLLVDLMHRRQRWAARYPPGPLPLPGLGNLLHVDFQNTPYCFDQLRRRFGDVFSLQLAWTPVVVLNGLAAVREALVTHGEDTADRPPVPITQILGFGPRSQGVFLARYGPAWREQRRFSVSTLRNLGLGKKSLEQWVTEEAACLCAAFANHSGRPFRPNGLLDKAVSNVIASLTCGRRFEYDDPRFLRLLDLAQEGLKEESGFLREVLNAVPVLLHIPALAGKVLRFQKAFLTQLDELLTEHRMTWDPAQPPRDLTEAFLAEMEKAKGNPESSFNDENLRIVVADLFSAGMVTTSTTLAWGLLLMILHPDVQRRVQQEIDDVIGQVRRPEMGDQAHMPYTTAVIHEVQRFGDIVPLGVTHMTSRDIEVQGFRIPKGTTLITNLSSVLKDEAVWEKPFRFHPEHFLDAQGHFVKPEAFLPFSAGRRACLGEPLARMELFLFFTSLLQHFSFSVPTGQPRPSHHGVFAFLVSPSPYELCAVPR
Chain of Cytochrome P450 3A4 (P08684 whole entry): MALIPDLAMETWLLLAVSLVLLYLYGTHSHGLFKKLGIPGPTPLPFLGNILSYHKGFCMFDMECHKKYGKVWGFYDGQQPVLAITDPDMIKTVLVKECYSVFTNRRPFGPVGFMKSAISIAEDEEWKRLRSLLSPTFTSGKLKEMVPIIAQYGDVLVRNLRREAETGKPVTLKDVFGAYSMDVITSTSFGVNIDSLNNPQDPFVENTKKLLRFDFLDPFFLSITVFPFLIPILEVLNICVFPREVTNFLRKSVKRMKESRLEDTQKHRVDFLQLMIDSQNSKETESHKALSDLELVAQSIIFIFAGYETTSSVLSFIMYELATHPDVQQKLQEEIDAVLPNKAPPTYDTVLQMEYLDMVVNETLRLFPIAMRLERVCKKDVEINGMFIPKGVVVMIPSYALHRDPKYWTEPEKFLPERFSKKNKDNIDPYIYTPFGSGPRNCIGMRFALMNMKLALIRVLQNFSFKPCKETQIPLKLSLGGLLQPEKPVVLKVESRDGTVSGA

Cmax [1]: 1600 nM | INH (Cytochrome P450 2D6): > 30 µM | Activity (Cytochrome P450 3A4): Not Active | half-life [2]: 6.8 h | concentration at 16 h [5]: 4 nM | concentration at 3 h [6]: 605 nM | IC50 (Blood [7]): 125 nM | IC50 (Blood [8]): 9 nM | IC50 (Blood [13]): 53 nM | solubility [14]: 10000 µg/mL (≈ 14.4 mM) | solubility [15]: 30 µg/mL (≈ 0.0433 mM) | IC50 [16]: 2.2 nM | IC50 [17]: 0.6 nM | IC50 (Blood [18]): 154 nM | IC50 (Cytochrome P450 2C9): 3700 nM | CL/F [19]: 11 mL/min/kg | bioavailability [20]: 29%
SMILES: COc1cnc(-c2ccc(Cn3c(CC(C)(C)C(=O)O)c(SC(C)(C)C)c4cc(OC[C@@H]5Cc6ccccc6N5C(C)=O)ccc43)cc2)nc1
Activity (Rattus norvegicus [3]): 98% | Activity (Rattus norvegicus [4]): 87% | ED50 (Rattus norvegicus [9]): 0.8 mg/kg | ED50 (Rattus norvegicus [10]): 1.4 mg/kg | Activity (Rattus norvegicus [11]): 77% | Activity (Rattus norvegicus [12]): 45%
